This series deals with MS2 coat protein. In words: apparent Kd, MS2 coat protein; higher = weaker binding; RNA-MaP array; FMN 200 µM where present. The procedure, abridged:
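Green signal was scaled to red-channel RNA signal and control-cluster median Fmax, and the apparent Kd was taken as the median of filtered per-cluster binding-curve fits. The binding series used SNAP-549-labelled MS2 coat protein from 0.7 or 1.5 nM, doubling to 3 µM, on designs transcribed by stalled E. coli RNA polymerase on Illumina sequencing-chip clusters. Each series ran without and then with constant ligand in 100 mM Tris-HCl pH 7.5, 80 mM KCl, 4 mM MgCl2, BSA, DTT, yeast tRNA and Tween-20.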

The mark [1] stands for this setting: designed as: OFF switch for flavin mononucleotide, no ligand.
The mark [2] stands for this setting: ligand present: flavin mononucleotide, designed as: OFF switch for flavin mononucleotide.
Setting [3] is: designed as: ON switch for flavin mononucleotide, no ligand.
Setting [4] is: ligand present: flavin mononucleotide, designed as: ON switch for flavin mononucleotide.

Results on 48 sequences are retold here after the EternaBench riboswitch data.

On to “CGCAAACAUGAGGAUCACCCAUGUGAGGAUAUGUGAGCACGAGAAAGAUAAAGUGAGCACAGAAGGCACAAGCG”, for which the apparent Kd (commonly a dissociation constant that holds for the conditions of the assay) runs as follows: under setting [1], 60.4 nM; under setting [2], 62.9 nM.
As to “GGGUACCUCGGAGGAUAUCAUGUAAAUACAUGAGGAUCACCCAUGUCGAUGGAGACAUCGGAGAUUGAGAAGGCCGAUGUACCG”, the “apparent Kd” value was determined as 168 nM under setting [3] and 9.32 nM under setting [4].
Turning to “CGUUUGUAAGGAUAUAGCCACAUUACGAAUAAGUAGUGUGGCUAGAAGGUACAUGAGGAUCACCCAUGUAUGGG”, the “apparent Kd” value is 157 nM under setting [1] and 192 nM under setting [2].
For “UUGGACGUCGGAGGAUAUGUAGGAUAUUCCUACAUGAGGAUCACCCAUGUUGACAUGGAAGAAGGACAGAAGGACGAUGUCCAU”, the “apparent Kd” value stood at 352 nM under setting [3] and 4.83 nM under setting [4].
For “CCUGUGUGAGGAUAUGUACUGCUCCUGUCCAACAGUGUAGAGCAGAAGGCACAUGAGGAUCACCCAUGUGAAAA”, the “apparent Kd” value is, setting by setting: under setting [1], 26.2 nM; under setting [2], 23.1 nM.
As for “UUCCUGUCAGGAUAUGACUAGAUGCACGUUAGUGUGUUUACUUAGAAGGGACAUGAGGAUCACCCAUGUAUUCC”, the “apparent Kd” value reads like this: under setting [1], 26.2 nM; under setting [2], 24.3 nM.
The corresponding values for “AACAGUAGAGGAUAUACAUGAGGAUCACCCAUGUGAUAAUUACGUGGCGUACCACGAUGUAGAAGGCUACUGGA” are 144 nM and 36.2 nM.
On to “UGUGUGAGACAGGAUAUGCCGGAUAUAUUACUGGUAGAAGGGUCUACAUGAGGAUCACCCAUGUGGCCGGCCGG”, for which the “apparent Kd” value by setting is: under setting [1], 18 nM; under setting [2], 29.1 nM.
Consider “GUAUGGAUUACAGGAUAUGUUAGUUUUAAGUGUAUUGGUUAUUACUUAAUUACAGAAGGGUAUUACAUGAGGAUCACCCAUGUA”, for which the “apparent Kd” value is, setting by setting: under setting [3], 16 nM; under setting [4], 11.5 nM.
Consider “GGAGCCGGCACCGAGGAUAUUCAUAUUAAAACAUGAGGAUCACCCAUGUAGGCCAGAAGGCUUUGGGAGAAGGCGGAUCGGCUCG”, for which the “apparent Kd” value by setting is: under setting [3], 604 nM; under setting [4], 38.7 nM.
On the same counts, the results for “GAAUUCGCAUGAGGAUAUGCACUCAUUUCAUGUGCAGAAGGUAUAUCAUUAGACAUGAGGAUCACCCAUGUAUUGGUCAUUAAA” are 15.8 nM and 13.9 nM.
Take “ACAUUUGGAGGAUAUACCGCUAAGUCAAAUGCAGACCUCCCACAUGAGGAUCACCCAUGUAGAAGGUCAUCUGG”: the “apparent Kd” value was 17.1 nM under setting [1] and 17.6 nM under setting [2].
The corresponding values for “ACUAUACGAGGAUAUACUGUCAGGCCUCAGACAUAAAUAAGACAUGAGGAUCACCCAUGUAGAAGGCGUUUACU” are 31.3 nM and 48 nM.
“UCACGGGAUUGAGGAUAUAUAUUAAUUUUUACAAUAGAAGGCAAAUUGUUAGUUUUUUCACUAUACAUGAGGAUCACCCAUGUU”: the “apparent Kd” value was 27.4 nM under setting [1] and 25.1 nM under setting [2].
Regarding “GCACGGCAUGUAGGAUAUGCAUAGCAUUGCUAUGCAGAAGGACAUGAGGAUCACCCAUGUAUGUAUUCCAUACAUUUCCCGUGC”, the “apparent Kd” value under setting [1] was 5.5 nM and the “apparent Kd” value under setting [2] was found to be 7.65 nM.
Take “GCCAACGCAUGAGGAUAUGCUCCCGUUUCGGGAGCAGAAGGCAUGUCAUAAGACAUGAGGAUCACCCAUGUAGUUAACAUGGCA”: the “apparent Kd” value was 572 nM under setting [3] and 31.2 nM under setting [4].
For the sequence “AUUAUAUUAGGAUAUUCGCUGUGGUACAUGAGGAUCACCCAUGUAUCUGCUUGUAUCAACGAAGAAGGAAUGUGUA”, the “apparent Kd” value is 15.5 nM under setting [1] and 16.8 nM under setting [2].
The corresponding values for “CAGCAUCAUGUAGGAUAUGCGUGGCGAAGCUAUGCAGAAGGACAUGAGGAUCACCCAUGUCUUAGCUAGCGUACUAGCUUGCUG” are 7.5 nM and 21.4 nM.
The corresponding values for “AUUUUGUCAGGAUAUGAUUAGUAGGACGAGAGUGCUACUACUUAGAAGGGACAUGAGGAUCACCCAUGUAUUCC” are 17.8 nM and 22.2 nM.
On the same counts, the results for “GGGCCCGGAGGAUAUACAAUUUUGGGCCGAAAGGCCCGGGUACAUGAGGAUCACCCAUGUAGAAGGCCGGGUUU” are 31.9 nM and 311 nM.
On to “AUCGUGCAGCUUUGCUGUACGAGUACAUGAGGAUCACCCAUGUAGGAUAUGGUACGCUUUGCGUGCUAGAAGGAUAUGCGAUUG”, for which the “apparent Kd” value under setting [1] was found to be 43.8 nM and the “apparent Kd” value under setting [2] was found to be 46.1 nM.
Turning to “AACGAGCAGUAGAAGGCGUGUCUACGGACAUGAGGAUCACCCAUGUUGUGACUCCGAAAGGAGCGCGAGGAUAUACUGCUCAAA”, the “apparent Kd” value reads like this: under setting [3], 10.3 nM; under setting [4], 6.57 nM.
The corresponding values for “GCACUUGCGUAGAAGGUACUAUAUAAUGCAGUGUAAGGAUAUACAUACAUGAGGAUCACCCAUGUAAAUGGAAUUUGCAAGUGC” are 11.8 nM and 9.15 nM.
Take “CCGGGCGGUUUGCCCACACUGUCACAGGAUAUGCCCAAAACAUGAGGAUCACCCAUGUCAAAUACGCAGAAGGGUGAUCGGAAA”: the “apparent Kd” value under setting [3] stood at 55.8 nM and the “apparent Kd” value under setting [4] was 37 nM.
With “AUGCUAGUGUGAGGAUAUACAUGAGGAUCACCCAUGUGUCCGAAGAACGGGACAUGACGUUCGUCGUAGAAGGUACAUUAGCAU”, the “apparent Kd” value runs as follows: under setting [1], 18.7 nM; under setting [2], 46.8 nM.
As for “AAGCGCGUAGGAUAUACAUGAGGAUCACCCAUGUGAGGAGGGAGUUGGAGGUGUGGAAGUAGAAGGACGGAGUG”, the “apparent Kd” value is, setting by setting: under setting [1], 48.1 nM; under setting [2], 37.6 nM.
Turning to “CCACGGUAUGUAGGAUAUGCAUAGCAUUGCUAUGCAGAAGGACAUGAGGAUCACCCAUGUAUGUAUUCCAUACUAAUCCCGUGG”, the “apparent Kd” value reads like this: under setting [1], 5.5 nM; under setting [2], 5.69 nM.
In the case of “UGUUGUAUUACAGGAUAUCUAGUAUUUUUAUUGAGAGAAGGGUAUUCACAUGAGGAUCACCCAUGUAUAUACGAGGAAGUUGUG”, the “apparent Kd” value under setting [3] came out at 50.5 nM and the “apparent Kd” value under setting [4] was found to be 49 nM.
Take “AUCCGGCGUGUAGGAUAUGGAUCCGAUUAGGAUCCAGAAGGACAUGAGGAUCACCCAUGUACAUGUAAACAGUCAUCACCGGAU”: the “apparent Kd” value by setting is: under setting [1], 6.59 nM; under setting [2], 14 nM.
With “GAUCCUUCUGUUAGGAUAUGCUACGGGCUUCCGCUGCAGAAGGAACAUGAGGAUCACCCAUGUCAAAUAAAAUC”, the “apparent Kd” value under setting [1] was found to be 20.1 nM and the “apparent Kd” value under setting [2] is 80.2 nM.
The corresponding values for “GGUUUUGUGUAAGGAUAUGCAUCACUGAGAAAUUUAGUGAGGAAGAUCACAUGAGGAUCACCCAUGUAGAAGGUACACAUGUGG” are 57.9 nM and 89.2 nM.
The corresponding values for “UCCGGACAUGAGGAUCACCCAUGUCAGGAUAUACCCGAGGCAGCGAACUCGCUAGCCAGUAGAAGGGACAUGGU” are 19.8 nM and 20.8 nM.
Take “AUUAUACAUGAGGAUCACCCAUGUAAUUAAUCUAGUAAGAUCUAGGAUAUCAGCUCGUUUAGAGCUGAGAAGGAGAUCACAUGU”: the “apparent Kd” value reads like this: under setting [3], 53.5 nM; under setting [4], 21 nM.
The corresponding values for “CAAUCUCAGAUAGGAUAUAUAGGAUAACUUAAGACCUAACAUGAGGAUCACCCAUGUGAUUAUUCGUAGAAGGAUCAUUGAACU” are 226 nM and 244 nM.
With “CAGUACUGAGGAUAUACAUGAGGAUCACCCAUGUGUUCCAGCUAGGAAACUAGCAAAAGUAGAAGGCAGUUCUG”, the “apparent Kd” value under setting [1] was 20.2 nM and the “apparent Kd” value under setting [2] stood at 182 nM.
Consider “GACUCUAAGUUUGUCACUUAGAGAGAGGAUAUGGAAAACUUGACAUGAGGAUCACCCAUGUAUAAUCAGAAGGCUCGAGUACGA”, for which the “apparent Kd” value under setting [3] is 9.95 nM and the “apparent Kd” value under setting [4] worked out at 8.98 nM.
Regarding “AACAGUACAGGAUAUACAUGAGGAUCACCCAUGUGAGCUUUAAGUGCCGUAGCACAAAGUAGAAGGGUACUGGA”, the “apparent Kd” value by setting is: under setting [1], 24.4 nM; under setting [2], 91.8 nM.
The corresponding values for “UGACUGCGUAGAAUUAGCAGCUGACAGGAUAUGACAUGAGGAUCACCCAUGUGAAAUAAGAAGAGUCAGAAGGGUCACGACACA” are 9.51 nM and 8.79 nM.
On the same counts, the results for “GUCAUGUUAGGAUAUCUGGCAUGUGACUUCGGUCACUGUCCAGAGAAGGAACAUGAGGAUCACCCAUGUUGGAC” are 75.1 nM and 57.1 nM.
Regarding “GUAGCAUACAGAGGAUAUUCAAACCACAAAAGUGGACAUGAGGAUCACCCAUGUGGCGAAAGCCGGGAGAAGGCUGAAUGCUAC”, the “apparent Kd” value reads like this: under setting [3], 15.9 nM; under setting [4], 14.3 nM.
For “AAAUAACAUGUAGGAUAUGCAGCAUUAACCAUCGCAGAAGGACAUGAGGAUCACCCAUGUGGCGAUACAAUGCAAUAAGGGAAU”, the “apparent Kd” value is, setting by setting: under setting [1], 16.2 nM; under setting [2], 40.7 nM.
As to “CGCAUUCCGUAGAAGGGUGACAUGAGGAUCACCCAUGUGCGAGCCGAGGGAGUCAGCGGCUCGCCACAGGAUAUACGGAGCACG”, the “apparent Kd” value reads like this: under setting [3], 87.3 nM; under setting [4], 84.8 nM.
As to “ACUAGAUGAGGAUAUACACAUUUUAGUGUUCCUCUAGAUUAACAUGAGGAUCACCCAUGUAGAAGGCAUCAUUU”, the “apparent Kd” value was determined as 78.5 nM under setting [1] and 231 nM under setting [2].
On the same counts, the results for “UUACUAUUACAGAAGGUUAAAUAAUAUAUAAAUGAAGGAUAUGUGACAUGAGGAUCACCCAUGUUUCACCCACAUGAGGAUCAC” are 12.1 nM and 13.3 nM.
For the sequence “CGAAAUGAUAGAGGAUAUGUUUAACAUGAGGAUCACCCAUGUGACAUGGGAUUAAUAUAUAACUUACAGAAGGCUAUUCAAUCG”, the “apparent Kd” value by setting is: under setting [1], 38.7 nM; under setting [2], 52.1 nM.
On the same counts, the results for “GACUUGUUAGGAUAUCUUACAUUUGCAUCAUAGUUACCAUUGGAGAAGGGACAUGAGGAUCACCCAUGUUUGGU” are 40 nM and 39.8 nM.
Consider “AAGGAGUCAGGAUAUGCUGCUCGUCACUUGCGUGAUGAGUAGCAGAAGGGACAUGAGGAUCACCCAUGUAAAGA”, for which the “apparent Kd” value is, setting by setting: under setting [1], 51.2 nM; under setting [2], 61.4 nM.
For the sequence “UUGAGGUGCAAGAAGGAUCACAUGAGGAUCACCCAUGUGAUAUAAAGUCUCGAGAUUUUAUAUCGAUAGGAUAUUGCACCGAAC”, the “apparent Kd” value reads like this: under setting [3], 19.9 nM; under setting [4], 13.8 nM.
